The term IC50 denotes the point on the concentration scale where inhibition reaches its midpoint. Lower therefore signals greater potency in that assay.

The test system of one experiment is WIL2-NS. Nature of the experiment: Antiproliferative activity against human WIL-2NS cells by MTT assay. It counts as functional, cell-based. The method, boiled down:
(§1)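 Exponentially growing cells resuspended in growth medium with serial drug dilutions; viability read by MTT after 96 h at 37 °C, with untreated controls allowed at least three rounds of multiplication. IC50 is the concentration cutting proliferation by 50%, mean ± SD of three independent determinations. Haematological lines were grown in RPMI-1640 with 10% FCS and antibiotics. Solid-tumour lines were grown in their own media with 10% FCS.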
Background: Tetrazolium dyes change colour on reduction, which living cells bring about.

For the next experiment, the system named is DU-145. In words: Antiproliferative activity against human DU145 cells by MTT assay. It counts as functional, cell-based. A digest of the protocol: as §1
The subject of experiment [1] is MCF7. Nature of the experiment: Induction of apoptosis in human MCF7 cells up to 50 uM after 24 hrs by propidium iodide satining assay. It counts as functional, cell-based. A digest of the protocol:
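MCF-7 cells treated at 10–50 µM for 24 h were washed in PBS. They were resuspended in 0.1% sodium citrate, 0.1% Triton X-100 and 50 µg/mL propidium iodide, then kept 30 min at 4 °C in the dark. Nuclei were read by flow cytometry on a log scale with debris gated out. The % hypodiploid nuclei is from three experiments in triplicate.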

Experiment [2] relates to MCF7. In words: Cell cycle arrest in MCF7 cells by accumulation at GO/G1 phase at 10 uM after 24hrs. In kind it is functional, Homo sapiens. The method, boiled down: (§2)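 MCF-7 cells grown in DMEM with 2 mM L-glutamine and 10% heat-inactivated FBS, seeded at 5×10^5 cells/well. After 24 h they were exposed to compound at 10 µM for 24 h. Cells plus supernatant were collected, stained with Nicoletti reagent and DNA content read by flow cytometry (FL2, linear amplification). Phase distribution was modelled from the histograms.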

In the next experiment the test system is SK-MEL-28. In words: Antiproliferative activity against human SK-MEL-28 cells by MTT assay. In kind it is functional, cell-based. The method, boiled down: as §1
Experiment [3] deals with MCF7. Nature of the experiment: Cell cycle arrest in MCF7 cells by accumulation at G2/M phase at 10 uM after 24 hrs. In kind it is functional, Homo sapiens. The method, boiled down:
as §2

For experiment [4], the system named is MCF7. Nature of the experiment: Increase in p21/WAF1 expression level in MCF7 cells at 10 uM after 24 hrs. In kind it is functional, cell-based. The note with it: Homo sapiens, TDE = time-dependent effect. The method, boiled down:
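MCF-7 cells plated at 5×10^5 per 6-cm plate the day before were treated at 10 µM for various times. Lysates were made by freeze-thaw in Tris-HCl buffer with protease and phosphatase inhibitors. 30 µg protein was run on 10% SDS-PAGE and transferred to nitrocellulose. Blots were probed overnight at 4 °C with anti-p21 monoclonal (1:200), then a secondary antibody, and detected by ECL; three experiments.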

The next experiment deals with MT4. Nature of the experiment: Antiproliferative activity against human MT4 cells by MTT assay. In kind it is functional, cell-based. A digest of the protocol: as §1
In a further experiment the test system is HepG2. In words: Antiproliferative activity against human HepG2 cells by MTT assay. In kind it is functional, cell-based. The method, boiled down: as §1
A further experiment relates to SK-MES-1. In words: Antiproliferative activity against human SKMES1 cells by MTT assay. It counts as functional, cell-based. The method, boiled down: as §1
In another experiment the test system is CCRF-CEM. Nature of the experiment: Antiproliferative activity against human CCRF-CEM cells by MTT assay. In kind it is functional, cell-based. The method, boiled down: as §1
Experiment [5] in a line: Antiproliferative activity against human CRL7065 cells by MTT assay. In kind it is functional, cell-based. Conditions: CRL-7065. A digest of the protocol: as §1
Experiment [6] concerns MCF7. Nature of the experiment: Antiproliferative activity against human MCF7 cells by MTT assay. It counts as functional, cell-based. The method, boiled down:
as §1

The subject of experiment [7] is MCF7. Nature of the experiment: Cell cycle arrest in MCF7 cells by accumulation at S phase at 10 uM after 24 hrs. In kind it is functional, Homo sapiens. The method, boiled down: as §2
The next experiment has as its system CCRF-SB. In words: Antiproliferative activity against human CCRF-SB cells by MTT assay. It counts as functional, cell-based. The method, boiled down:
as §1

The structures appear in SMILES notation. Active and inactive are the calls of the source. The calls are words filed in the database; no cut-off is given here.

Consider `COc1cc(-c2cc(CN3CC4CCC(C3)N4Cc3ccnc(-c4cc(OC)c(OC)c(OC)c4)c3)ccn2)cc(OC)c1OC`, for which the IC50 with WIL2-NS stood at 3 µM; in the experiment with DU-145, 14 µM; in the experiment with SK-MEL-28, 4 µM; in the experiment with MT4, 2 µM; in the experiment on HepG2, 8 µM; in the experiment with SK-MES-1 it was 10 µM. Moreover, the IC50 in the experiment with CCRF-CEM was 2 µM; in experiment [5], greater than 100 µM; in the experiment on MCF7 [6], 5 µM; in the experiment with CCRF-SB, 3 µM. Further, in the experiment with MCF7 [1], the result was inactive. Moreover, the Activity with MCF7 [2] is 87%; in the experiment on MCF7 [3] it was 7.5%; in the experiment on MCF7 [4], “tde”; in the experiment on MCF7 [7], 4.6%.

These data come from ChEMBL document CHEMBL1144601, “Synthesis and antiproliferative properties of N3/8-disubstituted 3,8-diazabicyclo[3.2.1]octane analogues of 3,8-bis[2-(3,4,5-trimethoxyphenyl)pyridin-4-yl]methyl-piperazine” (Eur J Med Chem, 2007).
